Measurements reported in ChEMBL document CHEMBL2010709, “Pinophilins A and B, inhibitors of mammalian A-, B-, and Y-family DNA polymerases and human cancer cell proliferation” (J Nat Prod, 2012).

Tests used:
A549 = experiment: Growth inhibition of human A549 cells after 24 hrs by WST-1 assay; type: functional; details: A549, 24 h
Summary of the method: (§1)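 Cancer cells were grown in McCoy's 5A with 10% FBS and penicillin/streptomycin, 37 °C, 5% CO2. Cells were seeded at 1 × 10^4 per well, cultured 12 h, then given compound (10 mM DMSO stock diluted in medium, 0.5% DMSO) for 24 h. WST-1 was added for 4 h and absorbance read at 450/630 nm. GI50 given as mean ± SE, five independent experiments.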

BALL-1 = experiment: Growth inhibition of human BALL-1 cells after 24 hrs by WST-1 assay; type: functional; details: BALL-1, 24 h; summary of the method: as §1
HCT-116 = experiment: Growth inhibition of against human HCT116 cells after 24 hrs by WST-1 assay; type: functional; details: HCT-116, 24 h; summary of the method: as §1
HeLa = experiment: Growth inhibition of human HeLa cells after 24 hrs by WST-1 assay; type: functional; summary of the method: as §1
NUGC-3 = experiment: Growth inhibition of human NUGC3 cells after 24 hrs by WST-1 assay; type: functional; details: NUGC-3, 24 h; summary of the method: as §1
[1] = Growth inhibition of HDF cells after 72 hrs by WST-1 assay; type: cell-based; details: human
Summary of the method: (§2)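 Normal cells (HDF, HUVEC) were grown in Eagle's MEM with 4.5 g/L glucose, 10% FCS, 5 mM L-glutamine and penicillin/streptomycin, 37 °C, 5% CO2. Cells were seeded at 1 × 10^4 per well, cultured 12 h, then exposed to compound (0.5% DMSO final) for 72 h. Viability was read by WST-1 at 450/630 nm. GI50 given as mean ± SE of five experiments.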

[2] = Growth inhibition of HUVEC cells after 72 hrs by WST-1 assay; type: cell-based; details: human; summary of the method: as §2

Nc1ccn([C@@H]2O[C@H](CO)[C@@H](O)[C@@H]2O)c(=O)n1 [CYTARABINE] gave a GI50 (A549) of 200 nM, a GI50 (BALL-1) of 80 nM and a GI50 (HCT-116) of 120 nM. For the same compound, the GI50 (HeLa) was 180 nM, the GI50 (NUGC-3) was 250 nM and the GI50 at 72 h [1] was 250 nM. The GI50 at 72 h [2] was 230 nM.
